# Assay results reported in ChEMBL document CHEMBL4819017 (Eur J Med Chem, 2021).
# Tested on: not listed separately
# Experiment: Metabolic stability in human liver microsomes assessed as parent compound remaining in presence of NADPH regenerating system at 0.5 uM measured after 15 mins by LC-MS/MS analysis
# Type: ADME, Microsome
# Details: read-out: Stabilty
# In short: (§1)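 Human, mouse or rat liver microsomes at 0.5 mg/ml protein with compound at 0.5 µM and NADPH-regenerating system, 37 °C with shaking. Control wells contain 0.1 M potassium phosphate instead of the regenerating system. Reaction stopped with acetonitrile/0.1% formic acid, centrifuged, supernatant analyzed by LC-MS/MS. Result is percent parent compound remaining.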
row,"remaining at 0.25 h, 0.5 µM [%]",SMILES
1,80,COc1ncc2cc1NS(=O)(=O)c1cccc(c1)C(=O)NCc1cncc(c1)-c1ncnc3ccc-2cc13

# Biological target: Phosphatidylinositol 4,5-bisphosphate 3-kinase catalytic subunit alpha isoform (Homo sapiens, UniProt P42336)
# Experiment: Inhibition of human full length p110alpha (1 to 1068 residues) expressed in baculovirus-infected Sf21 cells by ADP-Hunter Plus assay
# Details: not given
# Phosphatidylinositol 4,5-bisphosphate 3-kinase catalytic subunit alpha isoform, sequence (P42336 whole entry, the tested form may be a part, canonical isoform): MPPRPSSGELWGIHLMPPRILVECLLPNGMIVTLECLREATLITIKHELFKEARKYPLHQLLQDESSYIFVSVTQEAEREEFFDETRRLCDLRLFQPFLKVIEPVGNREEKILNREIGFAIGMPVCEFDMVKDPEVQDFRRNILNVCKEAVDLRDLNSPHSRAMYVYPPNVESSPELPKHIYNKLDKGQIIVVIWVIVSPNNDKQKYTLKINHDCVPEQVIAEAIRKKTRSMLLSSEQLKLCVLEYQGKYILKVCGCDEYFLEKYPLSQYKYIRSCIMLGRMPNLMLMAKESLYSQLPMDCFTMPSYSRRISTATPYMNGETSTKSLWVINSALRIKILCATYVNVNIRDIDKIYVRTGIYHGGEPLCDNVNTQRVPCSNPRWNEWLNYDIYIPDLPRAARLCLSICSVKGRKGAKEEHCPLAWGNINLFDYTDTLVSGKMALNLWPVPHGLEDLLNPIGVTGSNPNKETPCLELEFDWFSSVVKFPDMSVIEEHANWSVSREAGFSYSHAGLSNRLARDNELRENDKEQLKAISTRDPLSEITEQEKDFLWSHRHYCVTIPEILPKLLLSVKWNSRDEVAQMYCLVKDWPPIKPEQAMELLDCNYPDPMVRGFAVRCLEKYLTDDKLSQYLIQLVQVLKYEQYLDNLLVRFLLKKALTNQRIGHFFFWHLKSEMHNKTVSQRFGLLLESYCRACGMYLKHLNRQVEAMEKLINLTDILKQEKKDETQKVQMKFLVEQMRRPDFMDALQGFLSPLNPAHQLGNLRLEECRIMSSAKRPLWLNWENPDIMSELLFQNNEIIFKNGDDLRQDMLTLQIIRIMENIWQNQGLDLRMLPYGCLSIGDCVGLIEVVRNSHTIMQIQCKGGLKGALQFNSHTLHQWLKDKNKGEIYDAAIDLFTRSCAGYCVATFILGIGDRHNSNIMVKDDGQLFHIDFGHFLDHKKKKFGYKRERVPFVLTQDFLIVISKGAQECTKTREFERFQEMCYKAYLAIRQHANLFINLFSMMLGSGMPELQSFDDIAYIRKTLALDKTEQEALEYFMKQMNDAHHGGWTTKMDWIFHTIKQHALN
row,IC50 [µM],SMILES
1,0.0013,COc1ncc2cc1NS(=O)(=O)c1cccc(c1)C(=O)NCc1cncc(c1)-c1ncnc3ccc-2cc13

# Biological target: Voltage-gated inwardly rectifying potassium channel KCNH2 (Homo sapiens, UniProt Q12809)
# Experiment: Inhibition of human ERG by fluorescence polarization assay
# Details: not given
# In short: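 Predictor h-ERG membrane preparations (sonicated) incubated with test compound dilutions and fluorescent tracer (working 4X tracer at 4 nM) at room temperature for ≥1 h. Read-out by fluorescence polarization, ex 530/25, em 590/35.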
# Voltage-gated inwardly rectifying potassium channel KCNH2, sequence (Q12809 whole entry): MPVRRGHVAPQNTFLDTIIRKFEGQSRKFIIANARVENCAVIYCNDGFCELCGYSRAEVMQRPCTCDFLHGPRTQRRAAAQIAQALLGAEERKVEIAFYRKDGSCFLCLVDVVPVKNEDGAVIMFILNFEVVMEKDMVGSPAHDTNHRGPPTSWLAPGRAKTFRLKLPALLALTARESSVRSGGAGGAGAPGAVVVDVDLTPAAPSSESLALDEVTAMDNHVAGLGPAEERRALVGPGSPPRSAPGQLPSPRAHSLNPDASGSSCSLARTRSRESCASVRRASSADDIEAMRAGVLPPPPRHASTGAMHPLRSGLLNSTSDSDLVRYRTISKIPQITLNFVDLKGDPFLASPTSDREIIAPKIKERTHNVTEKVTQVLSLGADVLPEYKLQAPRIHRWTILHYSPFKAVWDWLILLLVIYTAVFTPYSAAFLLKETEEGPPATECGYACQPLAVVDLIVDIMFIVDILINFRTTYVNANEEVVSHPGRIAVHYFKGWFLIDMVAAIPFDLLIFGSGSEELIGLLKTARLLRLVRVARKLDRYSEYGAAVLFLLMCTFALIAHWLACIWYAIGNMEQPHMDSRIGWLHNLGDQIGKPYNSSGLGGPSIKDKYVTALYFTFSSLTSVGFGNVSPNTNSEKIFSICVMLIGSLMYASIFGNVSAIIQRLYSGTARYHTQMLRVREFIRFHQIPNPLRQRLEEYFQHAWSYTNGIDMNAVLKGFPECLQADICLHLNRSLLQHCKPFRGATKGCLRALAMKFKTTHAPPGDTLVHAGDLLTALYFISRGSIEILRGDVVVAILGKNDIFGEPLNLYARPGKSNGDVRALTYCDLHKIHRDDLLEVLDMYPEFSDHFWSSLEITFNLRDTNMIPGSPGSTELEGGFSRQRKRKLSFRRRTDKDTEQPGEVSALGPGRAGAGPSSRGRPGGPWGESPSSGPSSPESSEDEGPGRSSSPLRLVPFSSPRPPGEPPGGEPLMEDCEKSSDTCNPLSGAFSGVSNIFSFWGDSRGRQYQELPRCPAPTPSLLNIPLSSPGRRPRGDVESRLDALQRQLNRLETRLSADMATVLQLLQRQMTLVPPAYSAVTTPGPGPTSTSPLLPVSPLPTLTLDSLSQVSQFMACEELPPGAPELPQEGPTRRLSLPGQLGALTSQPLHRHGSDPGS
row,SMILES,IC50 [µM]
1,COc1ncc2cc1NS(=O)(=O)c1cccc(c1)C(=O)NCc1cncc(c1)-c1ncnc3ccc-2cc13,> 30

# Organism: Homo sapiens
# Experiment: Selectivity ratio of IC50 for recombinant human GST tagged mTOR (1360 to 2549 residues) expressed in baculovirus expression system to IC50 for human full length p110alpha (1 to 1068 residues) expressed in baculovirus-infected Sf21 cells
# Details: not given
# In short: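 mTOR activity measured by LanthaScreen assay. PI3K-α activity measured by ADP Hunter Plus (ADP accumulation, fluorescence ex 544/em 580 nm), normalized to no-compound control and fitted to a sigmoid dose-response curve. IC50s are the average of two independent experiments. Ratio is mTOR IC50 over PI3K-α IC50.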
row,SMILES,Ratio IC50
1,COc1ncc2cc1NS(=O)(=O)c1cccc(c1)C(=O)NCc1cncc(c1)-c1ncnc3ccc-2cc13,3.8

# Tested on: not listed separately
# Experiment: AUC(infinity) in BALB/c mouse at 10 mg/kg, po measured for 8 hrs
# Type: ADME, organism-based
# Set-up: route oral, time 8 hrs, dose 10 mg/kg
# Details: in vivo
# In short: (§2)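 BALB/c mice dosed I.V. or P.O. at the stated dose; plasma levels followed for 8 h. Parameters from noncompartmental analysis: AUC (h.ng/ml), T1/2 (h), Cl (L/h/Kg), Vd (L/Kg), Cmax (ng/ml), Tmax (h).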
row,AUC(0-inf) [ng·h/mL],SMILES
1,8760,COc1ncc2cc1NS(=O)(=O)c1cccc(c1)C(=O)NCc1cncc(c1)-c1ncnc3ccc-2cc13

# Biological target: T1, Cytochrome P450 1A2 (Homo sapiens, UniProt P05177)
# T1 sequence (P05177 whole entry): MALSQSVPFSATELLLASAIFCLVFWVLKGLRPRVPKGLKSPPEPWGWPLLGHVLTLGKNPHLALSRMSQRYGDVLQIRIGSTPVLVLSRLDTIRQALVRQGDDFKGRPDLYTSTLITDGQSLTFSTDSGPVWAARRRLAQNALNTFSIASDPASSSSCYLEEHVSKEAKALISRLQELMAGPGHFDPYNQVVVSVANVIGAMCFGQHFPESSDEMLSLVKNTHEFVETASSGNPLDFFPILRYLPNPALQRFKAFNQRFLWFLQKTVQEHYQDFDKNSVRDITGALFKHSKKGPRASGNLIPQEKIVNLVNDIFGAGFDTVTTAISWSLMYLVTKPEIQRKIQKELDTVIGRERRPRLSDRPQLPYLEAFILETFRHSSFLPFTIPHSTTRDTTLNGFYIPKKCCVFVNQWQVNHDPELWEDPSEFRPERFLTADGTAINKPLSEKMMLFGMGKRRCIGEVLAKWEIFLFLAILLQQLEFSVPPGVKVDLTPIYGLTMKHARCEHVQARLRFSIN
# Experiment: Inhibition of CYP1A2 (unknown origin) using Luciferin-ME as substrate at 10 uM preincubated with enzyme and substrate for 5 mins followed by addition of NADPH regeneration system and measured after 60 mins by luminescence method
# Type: ADME
# Details: not given
# In short: (§3)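 P450-Glo luminescence assays with these substrates: Luciferin-ME (CYP1A2), Luciferin-PPXE (CYP3A4), Luciferin-H (CYP2C9), LuciferinH-EG (CYP2C19), Luciferin-ME-EG (CYP2D6). Compounds run in 1/3 serial dilutions from 10 µM in 0.5% DMSO with enzyme and substrate. After 5 min preincubation, NADPH regeneration reagent added; 60 min at 37 °C, then detection reagent for 30 min. Background subtracted.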
row,IC50 [µM],SMILES
1,> 30,COc1ncc2cc1NS(=O)(=O)c1cccc(c1)C(=O)NCc1cncc(c1)-c1ncnc3ccc-2cc13

# Biological target: Cytochrome P450 2C19 (Homo sapiens, UniProt P33261)
# Experiment: Inhibition of CYP2C19 (unknown origin) using LuciferinH-EG as substrate at 10 uM preincubated with enzyme and substrate for 5 mins followed by addition of NADPH regeneration system and measured after 60 mins by luminescence method
# Type: ADME
# Details: not given
# In short: as §3
# Cytochrome P450 2C19, sequence (P33261 whole entry): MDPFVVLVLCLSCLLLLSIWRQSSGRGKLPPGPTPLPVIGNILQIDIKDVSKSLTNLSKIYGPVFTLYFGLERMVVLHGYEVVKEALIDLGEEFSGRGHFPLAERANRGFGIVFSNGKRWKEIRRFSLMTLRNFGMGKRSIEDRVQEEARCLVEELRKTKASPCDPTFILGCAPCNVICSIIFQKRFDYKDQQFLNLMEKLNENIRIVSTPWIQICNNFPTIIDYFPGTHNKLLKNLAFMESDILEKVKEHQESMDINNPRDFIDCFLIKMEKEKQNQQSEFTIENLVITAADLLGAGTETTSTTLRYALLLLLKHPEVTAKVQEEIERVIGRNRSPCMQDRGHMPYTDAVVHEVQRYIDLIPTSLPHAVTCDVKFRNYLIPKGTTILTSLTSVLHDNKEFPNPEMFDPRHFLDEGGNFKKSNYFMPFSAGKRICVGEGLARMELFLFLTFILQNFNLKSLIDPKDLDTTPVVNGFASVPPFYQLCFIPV
row,IC50 [µM],SMILES
1,> 30,COc1ncc2cc1NS(=O)(=O)c1cccc(c1)C(=O)NCc1cncc(c1)-c1ncnc3ccc-2cc13

# Biological target: Cytochrome P450 3A4 (Homo sapiens, UniProt P08684)
# Experiment: Inhibition of CYP3A4 (unknown origin) using Luciferin-PPXE as substrate at 10 uM preincubated with enzyme and substrate for 5 mins followed by addition of NADPH regeneration system and measured after 60 mins by luminescence method
# Type: ADME
# Details: not given
# In short: as §3
# Cytochrome P450 3A4, sequence (P08684 whole entry): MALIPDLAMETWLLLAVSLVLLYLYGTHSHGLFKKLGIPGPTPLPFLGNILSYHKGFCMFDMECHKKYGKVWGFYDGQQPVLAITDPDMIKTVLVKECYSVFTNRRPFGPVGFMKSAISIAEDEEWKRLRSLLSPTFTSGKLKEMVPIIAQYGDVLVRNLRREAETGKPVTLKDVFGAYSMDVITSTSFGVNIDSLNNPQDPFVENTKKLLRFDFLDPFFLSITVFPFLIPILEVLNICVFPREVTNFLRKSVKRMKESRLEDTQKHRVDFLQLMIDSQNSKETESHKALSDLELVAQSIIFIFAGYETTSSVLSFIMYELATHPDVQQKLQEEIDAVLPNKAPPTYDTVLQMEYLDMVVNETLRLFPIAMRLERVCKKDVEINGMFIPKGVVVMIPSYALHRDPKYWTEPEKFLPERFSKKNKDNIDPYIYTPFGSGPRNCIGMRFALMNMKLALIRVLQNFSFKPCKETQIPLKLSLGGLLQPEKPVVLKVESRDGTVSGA
row,IC50 [µM],SMILES
1,> 30,COc1ncc2cc1NS(=O)(=O)c1cccc(c1)C(=O)NCc1cncc(c1)-c1ncnc3ccc-2cc13

# Tested on: not listed separately
# Experiment: Metabolic stability in rat liver microsomes assessed as parent compound remaining in presence of NADPH regenerating system at 0.5 uM measured after 15 mins by LC-MS/MS analysis
# Type: ADME, Microsome
# Details: read-out: Stabilty
# In short: as §1
row,"remaining at 0.25 h, 0.5 µM [%]",SMILES
1,86,COc1ncc2cc1NS(=O)(=O)c1cccc(c1)C(=O)NCc1cncc(c1)-c1ncnc3ccc-2cc13

# Tested on: not listed separately
# Experiment: Volume of distribution in BALB/c mouse at 5 mg/kg, iv measured for 8 hrs
# Type: ADME, organism-based
# Details: in vivo
# In short: (§4)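 Dosing in BALB-C mice intravenously or orally, with plasma sampled over 8 h. Parameters (AUC, T1/2, Cl, Vd, Cmax, Tmax) come from a noncompartmental model. Units: AUC h.ng/ml, Vd L/Kg, Cmax ng/ml, Tmax h.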
row,Vd [L/kg],SMILES
1,0.59,COc1ncc2cc1NS(=O)(=O)c1cccc(c1)C(=O)NCc1cncc(c1)-c1ncnc3ccc-2cc13

# Tested on: not listed separately
# Experiment: Plasma concentration in BALB/c mouse at 10 mg/kg, po measured for 8 hrs
# Type: ADME, organism-based
# Details: not given
# In short: as §4
row,concentration at 8 h [ng/mL],SMILES
1,424,COc1ncc2cc1NS(=O)(=O)c1cccc(c1)C(=O)NCc1cncc(c1)-c1ncnc3ccc-2cc13

# Biological target: Serine/threonine-protein kinase mTOR (Homo sapiens, UniProt P42345)
# Experiment: Inhibition of recombinant human GST tagged mTOR (1360 to 2549 residues) expressed in baculovirus expression system measured by LanthaScreen assay
# Details: not given
# In short: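 mTOR inhibition measured by LanthaScreen assay; IC50 values average two independent experiments.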
row,IC50 [µM],SMILES
1,0.0049,COc1ncc2cc1NS(=O)(=O)c1cccc(c1)C(=O)NCc1cncc(c1)-c1ncnc3ccc-2cc13

# Tested on: not listed separately
# Experiment: Cmax in BALB/c mouse at 10 mg/kg, po measured for 8 hrs
# Type: ADME, organism-based
# Set-up: route oral, dose 10 mg/kg, time 8 hrs
# Details: in vivo
# In short: as §2
row,Cmax [ng/mL],SMILES
1,1270,COc1ncc2cc1NS(=O)(=O)c1cccc(c1)C(=O)NCc1cncc(c1)-c1ncnc3ccc-2cc13

# Tested on: not listed separately
# Experiment: Half life in BALB/c mouse at 10 mg/kg, po measured for 8 hrs
# Type: ADME, organism-based
# Details: in vivo
# In short: as §2
row,half-life [h],SMILES
1,5.68,COc1ncc2cc1NS(=O)(=O)c1cccc(c1)C(=O)NCc1cncc(c1)-c1ncnc3ccc-2cc13

# Tested on: not listed separately
# Experiment: Tmax in BALB/c mouse at 10 mg/kg, po measured for 8 hrs
# Type: ADME, organism-based
# Details: in vivo
# In short: as §4
row,Tmax [min],SMILES
1,9.6,COc1ncc2cc1NS(=O)(=O)c1cccc(c1)C(=O)NCc1cncc(c1)-c1ncnc3ccc-2cc13

# Tested on: not listed separately
# Experiment: Half life in BALB/c mouse at 5 mg/kg, iv measured for 8 hrs
# Type: ADME, organism-based
# Details: in vivo
# In short: as §2
row,half-life [h],SMILES
1,2.91,COc1ncc2cc1NS(=O)(=O)c1cccc(c1)C(=O)NCc1cncc(c1)-c1ncnc3ccc-2cc13

# Tested on: not listed separately
# Experiment: Clearance in BALB/c mouse at 5 mg/kg, iv measured for 8 hrs
# Type: ADME, organism-based
# Details: in vivo
# In short: as §2
row,clearance [mL/min/kg],SMILES
1,9,COc1ncc2cc1NS(=O)(=O)c1cccc(c1)C(=O)NCc1cncc(c1)-c1ncnc3ccc-2cc13

# Biological target: Cytochrome P450 2C9 (Homo sapiens, UniProt P11712)
# Experiment: Inhibition of CYP2C9 (unknown origin) using Luciferin-H as substrate at 10 uM preincubated with enzyme and substrate for 5 mins followed by addition of NADPH regeneration system and measured after 60 mins by luminescence method
# Type: ADME
# Details: not given
# In short: as §3
# Cytochrome P450 2C9, sequence (P11712 whole entry): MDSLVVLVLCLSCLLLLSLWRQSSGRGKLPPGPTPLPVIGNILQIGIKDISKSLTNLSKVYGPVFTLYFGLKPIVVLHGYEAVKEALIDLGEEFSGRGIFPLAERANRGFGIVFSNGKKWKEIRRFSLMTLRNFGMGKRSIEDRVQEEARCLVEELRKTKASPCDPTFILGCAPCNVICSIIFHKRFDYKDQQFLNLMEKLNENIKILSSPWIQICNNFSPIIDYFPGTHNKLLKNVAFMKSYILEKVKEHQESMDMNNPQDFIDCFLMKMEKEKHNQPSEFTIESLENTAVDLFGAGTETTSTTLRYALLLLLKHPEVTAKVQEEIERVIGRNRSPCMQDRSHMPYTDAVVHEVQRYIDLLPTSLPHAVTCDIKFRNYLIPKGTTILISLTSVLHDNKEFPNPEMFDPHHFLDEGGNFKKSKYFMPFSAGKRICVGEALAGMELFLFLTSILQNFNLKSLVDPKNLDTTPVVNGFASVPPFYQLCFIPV
row,IC50 [µM],SMILES
1,> 30,COc1ncc2cc1NS(=O)(=O)c1cccc(c1)C(=O)NCc1cncc(c1)-c1ncnc3ccc-2cc13

# Tested on: not listed separately
# Experiment: Metabolic stability in mouse liver microsomes assessed as parent compound remaining in presence of NADPH regenerating system at 0.5 uM measured after 15 mins by LC-MS/MS analysis
# Type: ADME, Microsome
# Details: read-out: Stabilty
# In short: as §1
row,"remaining at 0.25 h, 0.5 µM [%]",SMILES
1,76,COc1ncc2cc1NS(=O)(=O)c1cccc(c1)C(=O)NCc1cncc(c1)-c1ncnc3ccc-2cc13

# Biological target: Cytochrome P450 2D6 (Homo sapiens, UniProt P10635)
# Experiment: Inhibition of CYP2D6 (unknown origin) using Luciferin-ME-EG as substrate at 10 uM preincubated with enzyme and substrate for 5 mins followed by addition of NADPH regeneration system and measured after 60 mins by luminescence method
# Type: ADME
# Details: not given
# In short: as §3
# Cytochrome P450 2D6, sequence (P10635 whole entry): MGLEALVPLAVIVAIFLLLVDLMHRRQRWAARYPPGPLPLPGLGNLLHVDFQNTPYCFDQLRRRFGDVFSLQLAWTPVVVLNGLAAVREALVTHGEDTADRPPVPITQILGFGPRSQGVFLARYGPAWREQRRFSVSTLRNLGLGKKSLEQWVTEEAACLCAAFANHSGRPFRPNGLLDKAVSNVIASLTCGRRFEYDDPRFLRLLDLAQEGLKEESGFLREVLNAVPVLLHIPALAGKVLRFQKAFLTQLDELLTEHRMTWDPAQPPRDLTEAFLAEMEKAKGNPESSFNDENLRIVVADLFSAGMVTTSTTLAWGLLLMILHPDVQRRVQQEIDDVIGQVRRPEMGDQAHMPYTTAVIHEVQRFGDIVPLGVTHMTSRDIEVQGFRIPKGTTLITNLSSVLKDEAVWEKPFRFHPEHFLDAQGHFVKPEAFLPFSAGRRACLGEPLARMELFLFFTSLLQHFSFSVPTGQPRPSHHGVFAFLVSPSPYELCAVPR
row,IC50 [µM],SMILES
1,> 30,COc1ncc2cc1NS(=O)(=O)c1cccc(c1)C(=O)NCc1cncc(c1)-c1ncnc3ccc-2cc13

# Tested on: not listed separately
# Experiment: AUC (infinity) in BALB/c mouse at 5 mg/kg, iv measured for 8 hrs
# Type: ADME, organism-based
# Set-up: route intravenous, dose 5 mg/kg, time 8 hrs
# Details: in vivo
# In short: as §2
row,AUC(0-inf) [ng·h/mL],SMILES
1,9200,COc1ncc2cc1NS(=O)(=O)c1cccc(c1)C(=O)NCc1cncc(c1)-c1ncnc3ccc-2cc13

# Tested on: not listed separately
# Experiment: Oral bioavailability in BALB/c mouse at 10 mg/kg measured for 8 hrs
# Type: ADME, organism-based
# Details: in vivo
# In short: as §2
row,bioavailability [%],SMILES
1,47.6,COc1ncc2cc1NS(=O)(=O)c1cccc(c1)C(=O)NCc1cncc(c1)-c1ncnc3ccc-2cc13

# Tested on: not listed separately
# Experiment: Inhibition of PI3K/mTOR in human U2OS cells assessed as inhibition of AKT1 phosphorylation at Ser473 residue by C-ELISA
# Type: cell-based
# Details: not given
# In short: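 U2OS osteosarcoma cells grown in 0.1% FBS and serum-stimulated. Endogenous phospho-AKT1 Ser473 quantified by cell-based ELISA with chemiluminescent substrate. Signal plotted against inhibitor concentration and fitted to a sigmoid dose-response curve.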
row,EC50 [µM],SMILES
1,0.0206,COc1ncc2cc1NS(=O)(=O)c1cccc(c1)C(=O)NCc1cncc(c1)-c1ncnc3ccc-2cc13
